This note sets out measurements from PubChem BioAssay AID504382 (The Scripps Research Institute Molecular Screening Center, 2011).

Where “and” joins values, the source holds several entries; their conditions need not be identical. Equal entries are not always repeated. Screen size: about 2,500 compounds; about 460 (18%) were called active.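 The calls were made as follows: active = mean activation above a cutoff of low control average plus 3 SD from the earlier screen (cut at about 12% in these data); inactive = the rest.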 These entries were drawn from the full list.

The assay is described as follows: compound fluorescence interference without thin filaments, confirmation, artefact control for cardiac RTF calcium sensitizer project, biochemical (AID 504382). The conditions noted are these: IANBD fluorescence interference counterscreen, buffer, EC20 Ca2+; at 7.2 µM; hits give high values; scaled: EC20 calcium 0, EC100 calcium 100. The procedure, abridged:
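Medium: MOPS buffer, 190 mM, with KCl, MgCl2, EGTA, NTA, DTT, pH 7.20; Dosing: one dose of 7.2 µM, 0.7% DMSO; Probe or stimulus: calcium at EC20 level, 0.472 mM final; Incubation: 15 min, 25 °C; Evaluation: compound fluorescence interference relative to control well signal range; Signal: fluorescence, 480/540 nm.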
Turning to `Cc1nc([N+](=O)[O-])c(Br)n1CC(=O)c1ccc2ccccc2c1`, the fluorescence artifact activation was 0.15% (inactive).

As to `CC(=O)Nc1ccc(SCC(=O)NNC(=O)CN(C)S(=O)(=O)c2ccc(C)cc2)cc1`, the fluorescence artifact activation was 70.4% (active).

For `CCSC1=N/C(=C\C=C2/Oc3ccccc3N2CC)C(=O)S1`, the fluorescence artifact activation is 9.59% (inactive).

`COc1cccc(C2C=C(c3ccc(Br)s3)Nc3ncnn32)c1OC` (stereo not drawn): the fluorescence artifact activation is -0.01% (inactive).

As to `CC(=O)Nc1sc(/C(C#N)=C\c2cccc(Cl)c2)nc1-c1ccc(C)cc1`, the fluorescence artifact activation is 16.5% (active).

In the case of `CCOC(=O)c1c(-c2ccccc2Cl)csc1NC(=O)c1cc(S(=O)(=O)N2CCOCC2)ccc1C`, the fluorescence artifact activation was -0.04% (inactive).

With `COc1cccc(S(=O)(=O)Nc2cccc(C(=O)N3CCCCCC3)c2)c1`, the fluorescence artifact activation was 0.03% (inactive).

`Cc1c(O)c2c3c(cccc3c1O)C(=O)N(c1ccccc1)C2=O`: the fluorescence artifact activation was 6.04% (inactive).

On to `O=C(CCN1C(=O)/C(=C/c2ccccc2)SC1=S)NNC(=O)c1cccnc1`, for which the fluorescence artifact activation is 0.24% (inactive).

Regarding `CSc1cccc(NC(=O)c2ccc(Cl)nc2)c1`, the fluorescence artifact activation was -0.04% (inactive).

As to `CCCN1C(=O)c2ccccc2NC1c1ccc(O)c(OCC)c1` (stereo not drawn), the fluorescence artifact activation was 2.14% (inactive).

For the compound `Cc1ccc(/C=C2/SC(=O)NC2=S)o1`, the fluorescence artifact activation was 6.76% (inactive).

Consider `COc1ccc(CNc2oc(COc3ccccc3)nc2C#N)cc1`, for which the fluorescence artifact activation is 21.9% (active).

On to `COc1ccc(S(=O)(=O)N2CN(Cc3ccco3)c3nc4ccccc4nc32)cc1`, for which the fluorescence artifact activation is 37.3% (active).

Turning to `CCOC(=O)C1=C(C)NC(C)=C(C(=O)OCC)C1c1ccco1`, the fluorescence artifact activation is 0.15% (inactive).

With `Nc1cccc2c1C(=O)N(c1ccccc1)C2=O`, the fluorescence artifact activation was 1.26% (inactive).

Regarding `O=C(Nc1ccc(N2CCN(C(=O)c3ccco3)CC2)cc1)c1ccc(F)cc1`, the fluorescence artifact activation is 0.11% (inactive).

With `Cc1cc(NC(=O)/C(C#N)=C\c2ccc(-c3ccc(SC(F)F)cc3)o2)n(-c2ccccc2)n1`, the fluorescence artifact activation was 136% (active).

With `CSc1nc2ccccc2n1CC(=O)Nc1c(C)cccc1C`, the fluorescence artifact activation is 2.26% (inactive).

Consider `CC(=O)n1cc(CO)c2ccccc21`, for which the fluorescence artifact activation is 95.5% (active).

For `Cc1nc(NC(=O)c2ccccc2[N+](=O)[O-])sc1C(=O)N(C)C`, the fluorescence artifact activation is 0.02% (inactive).

Turning to `COc1cccc(OC)c1C(=O)NNC(=O)c1ccccc1-n1cccc1`, the fluorescence artifact activation is -0.01% (inactive).

Consider `CCn1nnnc1SCC(=O)N1CCCc2ccccc21`, for which the fluorescence artifact activation is 0.01% (inactive).

Regarding `C[C@@H](NC(=O)c1ncn(C)c1C(=O)N[C@H](C)c1ccccc1)c1ccccc1`, the fluorescence artifact activation was 0% (inactive).

In the case of `O=C(NN=Cc1c(O)ccc2ccccc12)c1ccncc1`, the fluorescence artifact activation was -0.04% (inactive).

As to `COc1cc(/C=C2\CC/C(=C\c3ccc(OCCO)c(OC)c3)C2=O)ccc1OCCO`, the fluorescence artifact activation was 0.12% (inactive).

`O=C(COC(=O)c1ccc(O)cc1)Nc1ccc2c(c1)OCCO2`: the fluorescence artifact activation is 13.1% (active).

In the case of `CCOC(=O)/C(C#N)=C(C)/C=C1\Sc2ccccc2N1CC`, the fluorescence artifact activation is 4.14% (inactive).

`CCN(CC)c1ccc2cc(-c3nc(-c4cc5ccccc5oc4=O)cs3)c(=O)oc2c1`: the fluorescence artifact activation was -0.03% (inactive).

For the compound `C/C(=N/NC(=O)Nc1ccccc1)c1ccc(C)cc1`, the fluorescence artifact activation is -0.02% (inactive).

On to `CCOC(=O)c1c(NC(=O)c2ccno2)c2cc([N+](=O)[O-])ccc2n1C`, for which the fluorescence artifact activation was 0% (inactive).

In the case of `COc1ccccc1C1=NOC(Cn2c(=O)c3c(ncn3C)n(C)c2=O)C1` (stereo not drawn), the fluorescence artifact activation was 0.23% (inactive).

On to `CN1CCC2(CC1)C1CN(C)CC=C1C(C#N)=C(N)C2(C#N)C#N` (stereo not drawn), for which the fluorescence artifact activation is -0.05% (inactive) and 6.98% (inactive).

`COC(=O)c1c(=O)n(O)c2ccc(OC)cc2[n+]1[O-]`: the fluorescence artifact activation is 0.04% (inactive).

Consider `CCCC[C@H]1COCCS(=O)(=O)N1Cc1ccc(F)cc1`, for which the fluorescence artifact activation was 0.08% (inactive).

`Brc1ccc(-c2noc(-c3ccccn3)n2)o1`: the fluorescence artifact activation was 0.61% (inactive).

For the compound `Cc1cccc(OCCNc2ccc(C(F)(F)F)cc2[N+](=O)[O-])c1`, the fluorescence artifact activation was 43.7% (active).

As to `COc1ccc(OC)c(C2C3CN(C(C)C)CC=C3C(C#N)=C(N)C2(C#N)C#N)c1` (stereo not drawn), the fluorescence artifact activation is 1.64% (inactive).

As to `CCCNC(=O)Cn1c(=O)/c(=C/c2ccc(-c3ccc([N+](=O)[O-])cc3)o2)s/c1=C\C(=O)C(C)(C)C`, the fluorescence artifact activation was 10.3% (inactive).

As for `Cc1ccnc(NC(=O)c2ccc(Br)s2)c1`, the fluorescence artifact activation is 0.08% (inactive).

For the compound `NC(=O)C1CCN(c2ccc3c(c2)S(=O)(=O)c2ccccc2C3=O)CC1`, the fluorescence artifact activation is 0.05% (inactive).

As to `CCN(CC)c1ccc2c(c1)OC(N)=C(C#N)C2c1cccnc1` (stereo not drawn), the fluorescence artifact activation is 2.43% (inactive).

Consider `CCCC(CCC(=O)Nc1ccc(S(N)(=O)=O)cc1)C(=O)O` (stereo not drawn), for which the fluorescence artifact activation is 0.96% (inactive).

As to `O=C(O)c1ccccc1C1=Nc2ccc(O)cc2Oc2cc(O)ccc21`, the fluorescence artifact activation was 0.18% (inactive).

In the case of `Cc1ccc(C)c(C(=O)CSc2n[nH]c(C(C)C)n2)c1`, the fluorescence artifact activation is 18.7% (active).

With `COc1cc(NC(=O)[C@@H]2CCCN2S(=O)(=O)c2cccc3cccnc23)cc(OC)c1OC`, the fluorescence artifact activation is 0.18% (inactive).

Consider `CCc1cc[n+](-c2nc([O-])sc2C=O)cc1`, for which the fluorescence artifact activation is 2.36% (inactive).

On to `COc1ccc(C(=O)/C=C/c2cn(CC(O)CN3CCOCC3)c3ccccc23)cc1` (stereo not drawn), for which the fluorescence artifact activation was 6.56% (inactive).

`CCOCCCNc1ccc(-c2ccccc2)nn1`: the fluorescence artifact activation was 1.31% (inactive).

Consider `O=c1c2ccccc2nc(SCc2nc(-c3ccccc3)no2)n1-c1ccc(F)cc1`, for which the fluorescence artifact activation is 0.14% (inactive).

`Cn1cccc1/C=C1\SC(=S)N(NC(=O)c2ccc(Cl)cc2)C1=O`: the fluorescence artifact activation was 0.86% (inactive).

For `O=C(c1ccccn1)N(Cc1cccs1)C1(C(=O)NC2CCCCC2)CCCCC1`, the fluorescence artifact activation is 0.12% (inactive).

Turning to `CCCS(=O)(=O)N1CCC(C(=O)NCCCN2CCC(Cc3ccccc3)CC2)CC1`, the fluorescence artifact activation is 0.05% (inactive).

As for `N#C/C(=C\C=C\c1ccccc1)c1nc(-c2ccc3c(c2)OCO3)cs1`, the fluorescence artifact activation is 0.13% (inactive).

Regarding `O=C(c1c[nH]c(C(=O)C(Cl)(Cl)Cl)c1)c1c(F)cccc1F`, the fluorescence artifact activation was 1460% (active).

Turning to `O=C1CSC(=S)N1c1ccc(O)cc1`, the fluorescence artifact activation was 0.03% (inactive).

On to `CC1=C(C(=O)N(C)C)C(c2ccc(C)s2)NC(=S)N1` (stereo not drawn), for which the fluorescence artifact activation was 0.26% (inactive).

For `CCCCCn1nc(-c2ccccc2)c2nc3ccccc3nc21`, the fluorescence artifact activation was 20.1% (active).

For the compound `CC(=O)N1CCc2c(sc(NC(=O)C3CCCN3S(=O)(=O)c3cccs3)c2C(N)=O)C1` (stereo not drawn), the fluorescence artifact activation was 9.49% (inactive).

Consider `Nc1nc(NCc2ccco2)nc(N2CCCCCC2)c1[N+](=O)[O-]`, for which the fluorescence artifact activation was 1.86% (inactive).

For `O=C1/C(=C/c2cccc(F)c2)Oc2cc(O)ccc21`, the fluorescence artifact activation is -0.06% (inactive).

Regarding `Cc1ccc(C(=O)NNC(=O)CSc2nnc(-c3ccncc3)n2-c2ccc(C)cc2)cc1`, the fluorescence artifact activation was 0.09% (inactive).

In the case of `C=CCN1C(=O)/C(=C\C=C2\N(C)c3ccccc3C2(C)C)SC1=S`, the fluorescence artifact activation was 0.06% (inactive).

`CCCc1ccc(OCc2ccc(C(=O)NN)o2)c(OC)c1`: the fluorescence artifact activation is -0.08% (inactive).

As for `CCc1cc[n+](-c2nc3ccccc3nc2[N-]S(=O)(=O)c2ccc(Br)s2)cc1`, the fluorescence artifact activation is -0.02% (inactive).

Consider `C/C(=N/NC(=O)CNC(=O)Cc1ccccc1)c1ccco1`, for which the fluorescence artifact activation was 0% (inactive).

Consider `COc1ccc(OC(C)C(=O)Nc2cccc(OC)c2)cc1` (stereo not drawn), for which the fluorescence artifact activation was 0.45% (inactive).

`COc1cc2c(cc1OC)-c1cc3ccc4c(c3c[n+]1CC2)OCO4`: the fluorescence artifact activation is 0.19% (inactive).

Turning to `C=CCOc1ccn(C)c(=O)n1`, the fluorescence artifact activation was 2.39% (inactive).

On to `CCOC(=O)c1c(-c2ccccc2)csc1NC(=O)/C(C#N)=C/c1ccc(O)c(OC)c1`, for which the fluorescence artifact activation is 6.3% (inactive).

Regarding `CC[n+]1c(/C=C2\Sc3ccccc3N2C)ccc2cccc(C)c21`, the fluorescence artifact activation is 0.11% (inactive).

Regarding `COc1ccc(OCC(=O)OCCNC(=O)c2cccnc2)cc1`, the fluorescence artifact activation is 0.14% (inactive).

As for `Cc1ccc(N/C=C2/Sc3ccccc3NC2=O)cc1`, the fluorescence artifact activation was 0.14% (inactive).

Take `CN(N=Nc1nc[nH]c1C(=O)NN)C1CCCCC1`: the fluorescence artifact activation was 0.38% (inactive).

On to `COc1cc(/C=C/C(=O)/C=C(O)/C=C/c2ccc(O)c(OC)c2)ccc1O`, for which the fluorescence artifact activation is 110% (active).

For the compound `COc1cc(/C=C(/C#N)C(=O)NCCCc2ccccc2)ccc1OCC(=O)O`, the fluorescence artifact activation is 0.24% (inactive).

Turning to `CCOc1ccc(NC(=O)/C(C#N)=C\c2ccc(N3CCCC3)c(C)c2)cc1`, the fluorescence artifact activation is 0.15% (inactive).

As for `COC(=O)CSc1nc2c(c(=O)n(C)c(=O)n2C)n1CCCc1ccccc1`, the fluorescence artifact activation is 52.3% (active).

For the compound `COc1ccc(-c2nnc(-c3cccnc3)o2)cc1`, the fluorescence artifact activation is 15.1% (active).

For the compound `COc1cccc(/C=N/Nc2nnc3c(n2)[nH]c2ccccc23)c1OC`, the fluorescence artifact activation was 0.23% (inactive).

With `Cc1ncc(CO)c2cc(-c3nnc(Nc4ccc5c(c4)OCO5)s3)c(=O)oc12`, the fluorescence artifact activation was 23.2% (active).

Take `COC(=O)C(C)n1cnc2c(nnn2Cc2ccc(Cl)cc2)c1=O` (stereo not drawn): the fluorescence artifact activation is 0.03% (inactive).

Consider `COc1ccc(/C=[N+](\[O-])C2N(c3ccccc3)C(=S)SC2(C)C)cc1OC` (stereo not drawn), for which the fluorescence artifact activation was 0.2% (inactive).

For `O=C(NC(=S)NCCN1CCOCC1)c1ccc(F)cc1`, the fluorescence artifact activation was 21.2% (active).

With `O=[n+]1c2c(n([O-])c3cc(F)c(N4CCCC4)cc31)CCCC2`, the fluorescence artifact activation is 50.2% (active).

With `COc1cccc(CC(NC(C)=O)C(=O)NC2CCN(c3nc(C)cc(C)c3C#N)CC2)c1OC` (stereo not drawn), the fluorescence artifact activation was 6.12% (inactive).

As to `Cc1ccc(C2NC(=O)c3c(sc4c3CCN(C)C4)N2)s1` (stereo not drawn), the fluorescence artifact activation was 0% (inactive).

Turning to `COc1ccccc1N1CCN(C(=O)c2cn(-c3ccccc3)nc2-c2cccnc2)CC1`, the fluorescence artifact activation was 0.33% (inactive).

For the compound `Cc1ccccc1C1CC(=O)Oc2cc(O)ccc21` (stereo not drawn), the fluorescence artifact activation is 0.19% (inactive).

In the case of `CCN(CC)C(=O)Cn1c(C)c(/C=C/c2cc[n+](C)cc2)c2ccccc21`, the fluorescence artifact activation was 0.06% (inactive).

On to `COc1cc2c(cc1NC(=O)COC(=O)/C=C/c1ccc([N+](=O)[O-])cc1)oc1ccccc12`, for which the fluorescence artifact activation is 796% (active).

As to `O=C(NCCNC(=O)c1cccs1)c1ccco1`, the fluorescence artifact activation is 10.5% (inactive).

On to `O=C(COC(=O)Cn1cnc2ccccc21)Nc1cccc2c1C(=O)c1ccccc1C2=O`, for which the fluorescence artifact activation is 5.29% (inactive).
